Shown are actives, neighbours in structure and some others; about 3.1% of the full set was active somewhere.
GPR7 antag: blocks human GPR7 receptor signaling; AID 1861; inhibition, % at 4.4 µM; actives 1.1% (n = 290,000); GPR7-expressing cells, fluorescence antagonist assay; P48145; in the data active means inhibition above about 16%, passing the limit was not always enough;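 further: cells stimulated with the agonist NPW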
Target sequence (P48145 whole entry, looked up): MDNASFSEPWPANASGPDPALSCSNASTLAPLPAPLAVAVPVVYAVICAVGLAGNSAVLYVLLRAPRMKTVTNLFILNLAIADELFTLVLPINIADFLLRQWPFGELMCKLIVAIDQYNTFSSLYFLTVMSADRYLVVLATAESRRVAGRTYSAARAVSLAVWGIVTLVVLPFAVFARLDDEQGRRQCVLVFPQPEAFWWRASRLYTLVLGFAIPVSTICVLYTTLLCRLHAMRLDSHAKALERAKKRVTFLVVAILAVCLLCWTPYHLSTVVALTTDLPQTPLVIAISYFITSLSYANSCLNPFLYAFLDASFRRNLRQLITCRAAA
OX1R antag-1: OX1R (human) antagonism; OX1R-expressing cells, FRET antagonist read-out; actives 1.8% (n = 330,000); O43613; inhibition, % at 6.6 µM; AID 485270; in the data active means inhibition mostly above about 38%, no sharp cut-off; inactive means mostly below about 40%
CHO parental Ca: signal in parental CHO cells, OX1R antagonist counter-screen; inhibition, % at 5.6 µM; AID 463079; actives 0.63% (n = 330,000); parental CHO-K1, ATP-induced calcium, Fluo-8 fluorescence;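 active means inhibition above that plate's mean sample inhibition plus 3 SD, cut at about 26% in these data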
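Measured by: calcium-sensitive Fluo-8 fluorescence / Test system: CHO parental line / Controls: ATP-challenged DMSO wells low, unchallenged DMSO wells high / Measure: % inhibition / Compound: single nominal dose of 5.6 µM per compound / Replicates: single well per compound, no replicates / Reagent: ATP as calcium-mobilizing challenge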
OX1R antag-2: blocks the human orexin 1 receptor. inhibition, % at 5 µM. O43613. CHO/OX1R cells, Fluo-8 calcium fluorescence, orexin A. actives 0.43% (n = 330,000);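 active means inhibition above its plate's threshold, mean inhibition of all tested compounds on the plate plus 3 SD, cut at about 37% in these data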
GalR3 antagonist: blocks the human galanin receptor 3; actives 0.44% (n = 360,000); inhibition, % at 3 µM; HEK293 GalR3-CNG cAMP membrane potential fluorescence; galR3 body fused to GalR1 C-terminus;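 active means inhibition above the screen-wide average plus 3 SD, cut at about 13% in these data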;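 further: forskolin and galanin both at EC90 stimulate the cells; cAMP rise reported by CNG channel membrane potential dye signal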
Numbers stand for hits; . = inactive; / = not tested or not shown.

SMILES	GPR7 antag	OX1R antag-1	CHO parental Ca	OX1R antag-2	GalR3 antagonist
O=C(Nc1nnc(CSCc2ccccc2F)s1)c1cccc([N+](=O)[O-])c1	.	43	.	.	.
O=C(OCc1nnc(-c2ccccc2)o1)c1ccc([N+](=O)[O-])s1	/	47	.	.	.
Cc1noc(NS(=O)(=O)c2ccc(NC(=O)c3cc(S(=O)(=O)Nc4ccc(F)cc4)ccc3Cl)cc2)c1C	/	/	/	/	.
CCOCCCNC(=O)/C=C1\Sc2ccccc2N(Cc2ccccc2F)C1=O	18.6	44.0	.	.	.
COc1ccccc1C(=O)Nc1ccnn1C1CCN(C2CCCCC2)CC1	/	/	/	/	.
O=C1OC(Nc2ncccn2)c2ccccc21 (stereo not given)	.	.	.	.	.
CC(C)C[C@H](NC(=O)c1ccco1)C(=O)N1CCC[C@H]1C(=O)NCc1ccccc1	/	/	/	/	.
O=C(Cn1c(C(=O)N2CCN(C3CCCCC3)CC2)cc2sccc21)c1ccccc1	20	.	.	.	.
COc1ccc(-n2c(C)cc(C(=O)COC(=O)c3ccc(O)cc3O)c2C)cc1	/	.	33	45	.
O=C(OCc1nc2ccccc2s1)c1cc2ccccc2oc1=O	.	.	.	.	.
COc1ccc(CN2CCN(C(=O)CCC(=O)Nc3nnc(C4CCCCC4)s3)CC2)cc1F	.	.	.	.	.
Cc1c(C(=O)O)nn(-c2ccccc2)c(=O)c1C#N	.	59.5	.	.	/
Cc1ccc(C(=O)OCc2nnc(-c3ccccc3)o2)s1	/	.	.	.	.
O=C(Nc1ccc(Br)cc1)c1ccc(F)c(S(=O)(=O)NCc2cccs2)c1	.	94	.	55	109
CN(Cc1ccccc1)S(=O)(=O)c1ccc(NS(C)(=O)=O)cc1	.	.	.	.	.
COc1ccccc1C(=O)NCCn1ccc2ccccc21	.	69.8	.	.	.
O=C(CCCOC(=O)c1ccc(O)cc1O)c1ccc(Br)cc1	/	/	/	/	.
C#CCOc1nc2c(c(=O)n(C)c(=O)n2C)n1Cc1ccccc1	.	.	.	.	.
Cc1cc(SCC(=O)N/N=C/c2ccc(O)cc2O)nc2ccccc12	.	50	.	.	.
O=C(CCNS(=O)(=O)c1ccc2nsnc2c1)N1CCN(c2ccncc2)CC1	/	51	.	.	.
O=C(Oc1c(Cl)cc(Cl)c2cccnc12)c1cccs1	.	.	.	.	.
CC1Cc2ccccc2N1C(=O)C1CCCCN1S(=O)(=O)c1ccccc1 (stereo not given)	.	49	.	.	.
COC(=O)c1cc(C(=O)N2CCOCC2)cc([N+](=O)[O-])c1	.	76.8	.	.	.
CCN1C[C@@H]2[C@@H]3C(=O)N(C)C(=O)[C@@H]3[C@](C)(C1=O)N2C(=O)c1ccc(F)cc1	/	/	/	/	.
O=C(NCc1nnnn1-c1ccc(F)cc1)c1ccc([N+](=O)[O-])o1	/	54	.	.	.
SMILES	GPR7 antag	OX1R antag-1	CHO parental Ca	OX1R antag-2	GalR3 antagonist
Cc1ccc(S(=O)(=O)N2[C@@H](c3cccc(C)c3)C(C(=O)O)=C[C@H]2C(C)(C)C)cc1	/	.	.	.	.
FC(F)(F)c1ccc(NC(=S)NCc2ccccc2)cc1	24	.	30	.	.
O=C(c1cc(COc2c(F)cccc2F)on1)N1CCN(C2CCCCC2)C(=O)C1	.	.	.	.	.
CCCCN(c1ccccc1)S(=O)(=O)c1cccc(C(=O)Nc2c(C)n(C)n(-c3ccccc3)c2=O)c1	/	/	/	/	.
Cc1ccc(O)c(N/C=C/C(=O)c2ccc(F)cc2)c1	.	.	.	.	.
CCCCN(Cc1ccco1)C(=O)C1CCCN(c2ncnc3c2nc2n3CCCCC2)C1 (stereo not given)	.	39.7	.	.	.
CCCCNc1nc2c(c(=O)n(C)c(=O)n2C)n1CCC	/	.	.	.	.
O=C(CCc1nnc(CCCc2ccccc2)o1)NCC(F)(F)F	.	.	.	.	.
CC(C)(C)NC(=O)CN(C(=O)CN1C(=O)C(=O)c2ccccc21)C(C)(C)C	.	.	.	.	.
O=C(/C=C/c1cccc([N+](=O)[O-])c1)Nc1cc(C(=O)O)cc(C(=O)O)c1	.	62	.	.	.
CCOc1ccc2c(c1)C(C)=CC(C)(C)N2S(=O)(=O)c1ccc(NC(C)=O)cc1	.	.	.	.	.
CC(=O)c1c(C)[nH]c(C(=O)CSc2ccc(F)cc2)c1C	.	.	33	.	.
